Measurements from publication PMC3535304 (Bioorganic & medicinal chemistry, 2012).
“Also recorded” adds a separate entry of the source. Like-named read-outs stand apart in the source and are kept apart here.

Legend:
[1] = tested on: Jurkat cells; assay: In vitro antiproliferative assay; format: cell-based; details: Homo sapiens, 72 h, read-out: IC50 (cell growth inhibition)
Method in brief: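 Jurkat cells were grown in RPMI-1640 with 10% FBS, penicillin G (115 units/mL) and streptomycin (115 μg/mL). Cells were seeded at 8 × 10³ per well and held 18 h at 37 °C in 5% CO₂. Medium was then replaced with fresh medium containing the test compound (DMSO ≤0.25% final) at various concentrations for 72 h. Viability was read by MTT.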

[2] = tested on: Jurkat cells; details: read-out: IC50 (cell growth inhibition), mean ± SE, ref [12]; cited from earlier work
[3] = tested on: HeLa cells; details: read-out: IC50 (cell growth inhibition), mean ± SE, ref [12]; cited from earlier work
[4] = tested on: A549 cells; details: read-out: IC50 (cell growth inhibition), cited from earlier work
[5] = tested on: HT-29 cells; details: read-out: IC50 (cell growth inhibition); HT-29, mean ± SE; ref [12]; cited from earlier work
[6] = tested on: HL-60 cells; details: read-out: IC50 (cell growth inhibition); HL-60, mean ± SE; ref [12]; cited from earlier work
[7] = target: bovine brain tubulin (Bos taurus, UniProt P81947+Q6B856); assay: Inhibition of tubulin polymerization; format: biochemical; details: read-out: Tubulin assembly IC50; tubulin at 10 μM, 20 min incubation
bovine brain tubulin, sequence (Q6B856 whole entry): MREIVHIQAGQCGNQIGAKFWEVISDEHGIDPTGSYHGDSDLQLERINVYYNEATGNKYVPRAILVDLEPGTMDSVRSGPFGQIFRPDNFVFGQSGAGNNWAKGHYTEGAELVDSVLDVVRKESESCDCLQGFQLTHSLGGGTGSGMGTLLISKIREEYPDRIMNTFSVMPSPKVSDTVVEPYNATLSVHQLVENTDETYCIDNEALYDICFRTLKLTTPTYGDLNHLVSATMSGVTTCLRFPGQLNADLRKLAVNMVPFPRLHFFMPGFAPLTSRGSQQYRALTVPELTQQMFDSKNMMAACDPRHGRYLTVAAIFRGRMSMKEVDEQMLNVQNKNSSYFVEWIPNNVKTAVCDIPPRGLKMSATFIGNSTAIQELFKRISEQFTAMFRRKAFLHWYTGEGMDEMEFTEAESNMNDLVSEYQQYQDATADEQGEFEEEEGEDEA
bovine brain tubulin, sequence (P81947 whole entry): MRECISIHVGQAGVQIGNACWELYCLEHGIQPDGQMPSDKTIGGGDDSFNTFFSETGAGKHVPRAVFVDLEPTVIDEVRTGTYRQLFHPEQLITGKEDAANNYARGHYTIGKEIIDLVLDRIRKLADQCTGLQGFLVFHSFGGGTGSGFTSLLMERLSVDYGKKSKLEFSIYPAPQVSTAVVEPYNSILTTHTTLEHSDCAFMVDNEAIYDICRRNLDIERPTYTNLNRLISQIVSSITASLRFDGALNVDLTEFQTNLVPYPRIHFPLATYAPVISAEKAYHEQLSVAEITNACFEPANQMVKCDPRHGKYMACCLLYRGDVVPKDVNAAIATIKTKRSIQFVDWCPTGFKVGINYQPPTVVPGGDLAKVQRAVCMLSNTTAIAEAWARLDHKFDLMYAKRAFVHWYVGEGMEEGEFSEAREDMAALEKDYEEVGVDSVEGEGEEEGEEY

[8] = tested on: MCF-7 cells; details: read-out: IC50 (cell growth inhibition); MCF-7, mean ± SE; ref [12]; cited from earlier work
[9] = tested on: CEM^Vbl100 cells; assay: Cell growth inhibition, drug resistant cell line; format: cell-based; details: Homo sapiens, CEM/VBL100, read-out: IC50 (cell growth inhibition)
Method in brief: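 Growth inhibition was read by MTT after 72 h exposure to a range of test-compound concentrations at 37 °C in 5% CO₂. DMSO was ≤0.25% final.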

[10] = tested on: CEM cells; assay: Cell growth inhibition, parental line of drug resistant pair; format: cell-based; details: Homo sapiens, CCRF-CEM, read-out: IC50 (cell growth inhibition)
[11] = tested on: HT-29 cells; assay: In vitro antiproliferative assay; format: cell-based, human; details: 3d vs 2d, 3e vs 2e
[12] = tested on: LoVo^Doxo cells; details: IC50 LoVo^Doxo / IC50 LoVo; ref [8]; cited from earlier work
[13] = tested on: LoVo cells; details: read-out: IC50 (cell growth inhibition), ref [8]; cited from earlier work
[14] = tested on: caspase-3; assay: Western blot analysis in HeLa cells; format: cell-based, human; details: 24 and 48 h
Method in brief: (§1)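 HeLa cells were exposed to test compound for 24 or 48 h, washed in cold PBS, and lysed on ice for 30 min. Cleared lysate (20 μg protein, BCA) was run on 7.5–15% SDS-PAGE and moved to PVDF. Primary antibodies (2 h, room temperature) were procaspase-2, cleaved caspase-8, cleaved caspase-3, PARP and cyclin B1, followed by peroxidase secondary and ECL. Membranes were reprobed for β-actin.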

[15] = tested on: caspase-8; assay: Western blot analysis in HeLa cells; format: cell-based, human; details: 24 or 48 h
Method in brief: as §1

[16] = tested on: caspase-9; assay: Western blot analysis in HeLa cells; format: cell-based, human; details: data not shown
[17] = tested on: caspase-2; assay: Western blot analysis in HeLa cells; format: cell-based, human; details: 24 or 48 h
Method in brief: as §1

[18] = tested on: mitochondrial polarization and ROS production; assay: Mitochondrial functions; format: cell-based; details: data not shown
[19] = tested on: Jurkat cells; assay: Flow cytometric analysis of cell cycle distribution; format: cell-based, human; details: 24 h
Method in brief: (§2)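 Exponentially growing cells (5 × 10⁵) were treated 24 h with test compound at 31–500 nM. They were then fixed in ice-cold 70% ethanol and treated with lysis buffer containing RNase A and 0.1% Triton X-100. DNA was stained with propidium iodide and content measured by flow cytometry, with cycle phases taken from DNA histograms. Mean ± SEM of three independent experiments.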

[20] = tested on: HeLa cells; assay: Annexin-V/PI apoptosis assay; format: cell-based, human; details: 250 or 500 nM, 24 or 48 h
Method in brief: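 HeLa cells exposed to test compound for 24 or 48 h, then labelled with annexin-V-FITC (kit protocol) and propidium iodide together. Red (PI) and green (FITC) fluorescence read by flow cytometry. Maximum DMSO 0.25%. Mean ± SEM of three independent experiments.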

[21] = tested on: HeLa cells; assay: Flow cytometric analysis of cell cycle distribution; format: cell-based, human; details: 24 h, range tested 31 to 500 nM
Method in brief: as §2

[22] = tested on: MCF-7 cells; assay: In vitro antiproliferative assay; format: cell-based, human; details: 3e vs 2e, 3b vs 2b
[23] = tested on: A549-T12 cells; details: ref [8], cited from earlier work
[24] = tested on: cyclin B; assay: Western blot analysis in HeLa cells; format: cell-based, human; details: 48 h
Method in brief: as §1

[25] = tested on: six human cancer cell lines (HeLa, A549, HL-60, Jurkat, MCF-7, HT-29); assay: Antiproliferative activity across the panel of six human cancer cell lines; format: cell-based; details: read-out: IC50 values against the six cell lines (range)
Method in brief: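 Jurkat and HL-60 cells were grown in RPMI-1640; MCF-7, A549, HeLa and HT-29 in DMEM; all media had 10% FBS plus penicillin/streptomycin. Cells were seeded at 8 × 10³/well, held 18 h at 37 °C in 5% CO₂, then given fresh medium with test compound (DMSO stocks, ≤0.25% final) for 72 h. Viability was read by MTT. […] Mean ± SE, ≥3 experiments.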

| IC50 [7] [nM] | Compound | IC50 [2] [nM] | IC50 [3] [nM] | IC50 ([4]; A549, mean ± SE, ref [12]) [nM] | IC50 [5] [nM] | IC50 [6] [nM] | IC50 [8] [nM] | other results |
| --- | --- | --- | --- | --- | --- | --- | --- | --- |
| – | COc1ccc(/C=C\c2cc(OC)c(OC)c(OC)c2)cc1O [CA-4, Combretastatin A-4] | – | – | – | – | – | – | IC50 [1]: 5 ± 0.6 nM |
| 610 ± 50 | CCOc1ccc(-c2sc(N)nc2-c2cc(OC)c(OC)c(OC)c2)cc1 [2e] | 0.14 ± 0.05 | 0.03 ± 0.005 | 0.09 ± 0.01 | 38.2 ± 11.4 | 0.9 ± 0.3 | 44 ± 6.3 | – |
| – | CC[C@]1(O)C[C@@H]2CN(CCc3c([nH]c4ccccc34)[C@@](C(=O)OC)(c3cc4c(cc3OC)N(C)[C@H]3[C@@](O)(C(=O)OC)[C@H](OC(C)=O)[C@]5(CC)C=CCN6CC[C@]43[C@@H]65)C2)C1 [Vinblastine] | – | – | – | – | – | – | IC50 [9]: 205 ± 46 nM; IC50 [10]: 0.8 ± 0.1 nM |
| – | CNc1nc(-c2cc(OC)c(OC)c(OC)c2)c(-c2ccc(OC)cc2)s1 [3d, 4-(3,4,5-Trimethoxyphenyl)-5-(4-methoxyphenyl)-N-methylthiazol-2-amine] | – | – | – | – | – | – | fold more potent than 2-amino counterpart [11]: 2 fold |
| – | COc1cc(-c2nc(N)sc2-c2ccc(C(F)(F)F)cc2)cc(OC)c1OC [2c] | 8.5 ± 1.2 | 3.2 ± 0.4 | 357 ± 65 | 221 ± 50.2 | 5.1 ± 1.1 | 0.4 ± 0.1 | – |
| – | COc1cccc2c1C(=O)c1c(O)c3c(c(O)c1C2=O)C[C@@](O)(C(=O)CO)C[C@@H]3O[C@H]1C[C@H](N)[C@H](O)[C@H](C)O1 [Doxorubicin] | – | – | – | – | – | – | Resistance ratio [12]: 109.6; IC50 [13]: 120 ± 30 nM |
| – | COc1cc(-c2nc(C)sc2-c2ccc3ccccc3c2)cc(OC)c1OC [3k, 4-(3,4,5-Trimethoxyphenyl)-2-methyl-5-(naphthalen-2-yl)thiazole] | – | – | – | – | – | – | caspase-3 activation [14]: clear activation of caspase-3; cleavage of caspase-3 substrate PARP [14]: cleavage of the caspase-3 substrate PARP; caspase-8 activation (appearance of cleavage product) [15]: clear caspase-8 and caspase-2 activation; caspase-9 activation [16]: did not induce activation of caspase-9; caspase-2 activation (disappearance of uncleaved protein) [17]: clear caspase-8 and caspase-2 activation; effect on mitochondrial polarization and ROS production [18]: only slightly affected; concentration at which G2/M accumulation was first observed [19]: 125 nM; induction of apoptotic (annexin-V positive) cells [20]: significant induction of apoptotic cells; concentration at which G2/M accumulation was first observed [21]: 125 nM |
| 740 ± 10 | COc1cc(-c2nc(N)sc2-c2ccc3ccccc3c2)cc(OC)c1OC [2a] | 3.3 ± 0.9 | 1.6 ± 0.6 | 3.8 ± 0.6 | 23.9 ± 3.9 | 2.7 ± 0.3 | 51.2 ± 9.2 | – |
| – | CNc1nc(-c2cc(OC)c(OC)c(OC)c2)c(-c2ccc(C)cc2)s1 [3b, 4-(3,4,5-Trimethoxyphenyl)-N-methyl-5-p-tolylthiazol-2-amine] | – | – | – | – | – | – | fold more potent than 2-amino counterpart [22]: ~28 fold |
| – | CC(=O)O[C@H]1C(=O)[C@@]2(C)[C@H]([C@H](OC(=O)c3ccccc3)[C@]3(O)C[C@H](OC(=O)[C@H](O)[C@@H](NC(=O)c4ccccc4)c4ccccc4)C(C)=C1C3(C)C)[C@]1(OC(C)=O)CO[C@@H]1C[C@@H]2O [Taxol] | – | – | – | – | – | – | IC50 ([4]; A549, ref [8]): 7.2 ± 0.1 nM; Resistance ratio ([23]; IC50 A549-T12 / IC50 A549): 10.4; IC50 ([23]; read-out: IC50 (cell growth inhibition), A549-T12): 75.2 ± 12.5 nM |
| 440 ± 10 | COc1cc(-c2nc(N)sc2-c2ccc(C)cc2)cc(OC)c1OC [2b] | 3.9 ± 0.6 | 0.73 ± 0.2 | 42.8 ± 5.7 | 12.4 ± 5.1 | 3.9 ± 1.1 | 280 ± 69.8 | – |
| – | CCOc1ccc(-c2sc(NC)nc2-c2cc(OC)c(OC)c(OC)c2)cc1 [3e, 5-(4-Ethoxyphenyl)-4-(3,4,5-trimethoxyphenyl)-N-methylthiazol-2-amine] | – | – | – | – | – | – | caspase-3 activation [14]: clear activation of caspase-3; cleavage of caspase-3 substrate PARP [14]: cleavage of the caspase-3 substrate PARP; caspase-8 activation (appearance of cleavage product) [15]: clear caspase-8 and caspase-2 activation; caspase-9 activation [16]: did not induce activation of caspase-9; caspase-2 activation (disappearance of uncleaved protein) [17]: clear caspase-8 and caspase-2 activation; effect on mitochondrial polarization and ROS production [18]: did not cause mitochondrial depolarization; also recorded: only slightly affected; induction of apoptotic (annexin-V positive) cells [20]: Analogous behaviour but with a stronger effect; fold more potent than 2-amino counterpart [11]: 10 fold; cyclin B expression [24]: slight decrease; IC50 [25]: 1.7 to 38 nM; concentration at which G2/M accumulation was first observed [21]: 31 nM |

| Compound | IC50 [7] [nM] | IC50 [2] [nM] | IC50 [3] [nM] | IC50 ([4]; A549, mean ± SE, ref [12]) [nM] | IC50 [5] [nM] | IC50 [6] [nM] | IC50 [8] [nM] | other results |
| --- | --- | --- | --- | --- | --- | --- | --- | --- |
| COc1ccc(-c2sc(N)nc2-c2cc(OC)c(OC)c(OC)c2)cc1 [2d] | 1100 ± 70 | 2.1 ± 0.4 | 2.3 ± 0.2 | 20.2 ± 1.7 | 11.7 ± 3.9 | 3.2 ± 1.2 | 60.9 ± 8.4 | – |
